# CHRM4 agonist: agonists of human muscarinic M4 receptor (CHRM4). P08173. CHO-K1 hM4/Gqi5, Fluo-8 calcium fluorescence; vehicle 0%, full acetylcholine response 100%. activation, % at 3 µM. 0.14% of 360,000 active. AID 624127;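 active = activation above the run mean over all test wells plus 3 SD, cut at about 32% in these data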;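 also: peak over basal fluorescence ratio per well then scaled between controls; 0% = DMSO wells and 100% = acetylcholine at EC100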
# CHRM4 PAM: positive allosteric modulators of human muscarinic M4 receptor; P08173; CHO-K1 hM4/Gqi5, Fluo-8 calcium fluorescence, ACh EC20; 0% = ACh EC20, 100% = maximal ACh; activation, % at 3 µM; 0.4% of 360,000 active;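 active = activation above its plate's cutoff, the mean activation of sample wells plus 3 SD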
# CHRM5 antagonist: blocks acetylcholine activation of human M5 receptor; CHO-hM5 cells, Fluo-8 calcium fluorescence, ACh EC80; inhibition, % at 3 µM; 0.59% of 360,000 active;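 active = inhibition above a per-plate cutoff, the mean of that plate's test compounds plus 3 SD, cut at about 27% in these data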;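 also: 0% = acetylcholine EC80 with DMSO and 100% = DMSO without agonist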
# Target sequence (P08912 whole entry, looked up): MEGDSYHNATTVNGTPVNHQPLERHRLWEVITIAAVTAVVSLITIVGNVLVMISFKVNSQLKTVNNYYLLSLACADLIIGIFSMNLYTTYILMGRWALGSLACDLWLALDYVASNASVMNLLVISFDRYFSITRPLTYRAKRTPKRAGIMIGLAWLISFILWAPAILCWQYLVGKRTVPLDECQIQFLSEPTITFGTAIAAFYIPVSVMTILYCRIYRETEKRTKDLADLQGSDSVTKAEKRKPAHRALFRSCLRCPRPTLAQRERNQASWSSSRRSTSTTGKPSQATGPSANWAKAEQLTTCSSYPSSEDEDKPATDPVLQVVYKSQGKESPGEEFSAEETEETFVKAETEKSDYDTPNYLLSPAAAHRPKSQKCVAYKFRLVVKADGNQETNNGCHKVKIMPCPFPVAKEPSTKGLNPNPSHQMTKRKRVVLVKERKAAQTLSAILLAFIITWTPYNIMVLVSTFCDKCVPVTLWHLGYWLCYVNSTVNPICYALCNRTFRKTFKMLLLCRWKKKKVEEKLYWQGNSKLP
# M5 PAM: potentiates acetylcholine response at human M5 receptor; P08912; CHO-K1 hM5, Fluo-8 calcium, ACh EC20 PAM; 0% = ACh EC20, 100% = ACh EC100; activation, % at 3 µM; 0.3% of 360,000 active; AID 624038;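 active = activation above the run cutoff, the mean activation of all test compounds plus 3 SD, cut at about 18% in these data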
#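 Test system: CHO-K1 hM5 cells / Doses: single-point, 3 µM nominal / Times: Post-acetylcholine fluorescence recording 140 s / Technique: Fluo-8 calcium fluorescence / Measure: Max/basal fluorescence ratio as % of EC20–EC100 ACh window / Benchmarks: low control EC20 acetylcholine (0%), high control EC100 acetylcholine (100%) / Replicates: one well per compound, no replicates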
# CHRM5 agonist: CHRM5 agonism in calcium assay | CHO-K1 hM5 cells, Fluo-8 calcium fluorescence; 0% DMSO wells, 100% maximal acetylcholine response | AID 624037 | activation, % at 3 µM | 0.19% of 360,000 active;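 active = activation above the run's mean over test compounds plus 3 SD, cut at about 23% in these data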;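 also: signal is peak over basal fluorescence ratio across the kinetic read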
# CHRM4 antagonist: blocks acetylcholine activation of human M4 receptor; AID 624125; 0.73% of 360,000 active; CHO-hM4 cells, ACh EC80, Fluo-8 calcium fluorescence; P08173; inhibition, % at 3 µM;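 active = inhibition above its plate's cutoff, the mean inhibition of sample wells plus 3 SD, cut at about 27% in these data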;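 also: 0% = acetylcholine EC80 with DMSO and 100% = DMSO without agonist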
# An asterisk follows results filed as active; . = no result shown. In the library only some 1.8% were active in any assay of this set; here they are far more common.
SMILES,CHRM4 agonist,CHRM4 PAM,CHRM5 antagonist,M5 PAM,CHRM5 agonist,CHRM4 antagonist
CCCCn1nnnc1C(C1CC1)N1CCC2(CC1)C(=O)NCN2c1ccccc1 (centres undefined),6.1,-7.0,4.8,-4.2,-0.3,-6.1
CCc1cc(=O)oc2cc(OCC(=O)N3C[C@H]4C[C@@H](C3)c3cccc(=O)n3C4)ccc12,0.1,1.5,0.6,7.0,-1.7,4.1
O=[N+]([O-])c1cc(Cl)c(O)c(-[n+]2c(-c3ccccc3)cc(-c3ccccc3)cc2-c2ccccc2)c1,1.1,-2.2,-2.4,-1.3,0.7,0.6
CN1CCC(OC(=O)Cc2ccccc2)CC1,0.3,-13.5,20.0,-18.7,-9.7,8.4
CN(C)P(=NC(=S)c1cccn1C)(N(C)C)N(C)C,1.5,-15.2,27.3*,-26.0,-7.4,20.0
C#CCN1CCN(c2ccc(F)cc2)CC1,0.0,2.6,9.7,-1.1,1.4,-4.2
CC[n+]1c(/C=C/C=C/c2ccc(N(C)C)cc2)sc2ccccc21,23.4,-14.0,50.6*,-29.6,-2.0,55.4*
Fc1ccc(C(OCCN2CCN(CCCc3ccccc3)CC2)c2ccc(F)cc2)cc1,4.8,-15.1,7.6,-17.2,-0.6,19.6
COc1cccc(CNC2CN3CCC2CC3)c1OC (centres undefined),2.2,-11.4,59.9*,-24.1,-6.0,25.1
OC(Cn1c2ccccc2c2ccccc21)C[n+]1cccc2ccccc21 (centres undefined),0.1,-26.6,58.2*,-21.8,-12.7,40.5*
CC12CN3CN(C1)CC(C)(C3)C2=NO,0.6,-3.1,-3.2,-3.8,-0.4,20.2
CC(C)C[C@@H]1COc2cccc(N3CCN(C)CC3)c2S(=O)(=O)N1,0.2,-14.8,98.6*,-22.3,-7.4,70.8*
CCN1CCN(C(=O)COc2ccc(S(=O)(=O)N3CCOCC3)cc2C)CC1,0.6,-2.5,-1.9,2.7,1.2,-7.2
Cc1ccc(CN2C3CCCC2CC(NC(=S)NCc2ccccc2)C3)cc1 (centres undefined),7.0,-8.4,-10.5,-4.5,-7.7,1.7
C[N+](C)(C)CCOC(=O)CBr,0.8,0.4,-1.0,-15.1,36.6*,-8.5
O=C(Nc1cccc2ccccc12)c1nn(C23CC4CC(CC(C4)C2)C3)cc1Br,0.1,20.8,-2.2,7.2,-1.5,-10.0
COP(=O)(NC(C)=O)SC (centres undefined),1.0,2.0,-4.8,4.7,1.4,-8.6
N#CC(C#N)=NNc1ccc(-n2ccc(C(F)(F)F)n2)cc1,15.5,-2.6,30.1*,-20.9,14.0,8.0
COC(=O)C1=C(c2cc3ccccc3o2)C[C@@H]2CC[C@H]1N2C(=O)NCCO,1.1,-2.8,12.4,6.0,-3.8,7.6
Cc1ccc(-c2cc(-c3ccccc3)cc(-c3ccccc3)[n+]2-c2ccccc2)cc1,21.0,-21.9,48.6*,-41.6,-4.6,79.1*
Cc1[nH]c2ccc(OC(F)(F)F)cc2c1CCNCc1ccc(Cl)cc1,15.1,1.0,8.7,2.5,3.4,9.5
Cc1ccc(-c2cc(-c3ccc(C)cc3)[n+](-c3ccc(C(=O)[O-])cc3)c(-c3ccc(C)cc3)c2)cc1,0.1,4.2,6.2,0.5,-8.8,-0.8
Cc1ccc(-c2cc(-c3ccc(C)cc3)[n+](-c3ccccc3)c(-c3ccc(C)cc3)c2)cc1,30.5,-21.3,30.7*,-43.2,-3.1,64.5*
O=c1cc(C(F)(F)F)c2cc3c4c(c2o1)CCCN4CCC3,85.6*,-15.8,51.6*,-16.3,71.4*,44.8*
CC1=C(O)C(=O)C=C2C1=CC=C1C2(C)CCC2(C)C3CC(C)(C(=O)O)CCC3(C)CCC12C (centres undefined),11.3,-10.6,37.1*,-23.3,3.6,91.2*
SMILES,CHRM4 agonist,CHRM4 PAM,CHRM5 antagonist,M5 PAM,CHRM5 agonist,CHRM4 antagonist
CC(=O)O[C@H]1CC[C@@]2(C)[C@H](C1)C(=O)C[C@H]1[C@@H]3CC[C@@H]4[C@@H](CN5C[C@@H](C)CC[C@H]5[C@@]4(C)O)[C@@H]3C[C@@H]12,-0.1,-15.1,10.4,-6.0,-7.2,65.1*
CN(CC1COc2ccccc2O1)c1nc(-c2cccnc2)nc2ccccc12 (centres undefined),8.5,1.2,0.1,-25.0,-6.2,-27.9
O=C(OC1CCN(CCCl)CC1)C(c1ccccc1)c1ccccc1,2.3,-18.4,63.8*,-18.9,-1.2,57.0*
CN1C(=O)NC(=O)C(C)(C2=CCCCC2)C1=O (centres undefined),0.3,0.7,-9.2,3.0,-0.8,-2.6
C[N+]1(C)C2CC(OC(=O)C(CO)c3ccccc3)CC1C1OC12 (centres undefined),.,.,99.5*,-18.5,-1.0,.
O=C(COc1ccc2ccccc2c1)N1CCN(CC2CC3C=CC2C3)CC1 (centres undefined),4.4,-9.0,-0.8,6.6,-7.6,3.2
CCOC(=O)C(O)(c1ccc(NC(=S)NC(=O)c2ccc(Cl)cc2Cl)c(C)c1)C(F)(F)F (centres undefined),40.1*,-27.7,37.4*,-14.2,23.0,30.9*
C[n+]1c(-c2ccccc2)cc(-c2ccc(Cl)cc2)cc1-c1ccccc1,2.1,-1.9,6.6,1.4,-8.8,0.6
O=C(CCCN1CCC2(CC1)C(=O)NCN2c1ccccc1)c1ccc(F)cc1,135.2*,-20.0,96.3*,-21.0,80.9*,98.7*
COC(=O)C1=C(c2c(C)noc2C)C[C@@H]2CC[C@H]1N2C(=O)N1CCC(C)CC1,0.3,-0.3,1.9,-0.7,2.4,2.6
C[N+]1(C)[C@@H]2CC(OC(=O)[C@H](CO)c3ccccc3)C[C@H]1[C@@H]1O[C@@H]12 (some centres undefined),.,.,98.5*,-18.1,-1.4,.
Cc1ccc(S(=O)(=O)NCCC(=O)Nc2ccc(Cl)cc2C(=O)c2ccccc2)cc1,-3.1,-9.2,-6.4,-5.7,-2.3,-4.1
COc1ccc(CCN)cc1OC,-0.2,-6.6,5.2,-4.1,0.8,7.9
O=C(c1ccc(C(F)(F)F)cc1)C1CCCN(C2CCSCC2)C1 (centres undefined),1.7,-21.1,-7.2,-11.0,-10.3,24.4
CCCn1ncc(CN2CCCC(C(=O)c3cccc(OC)c3)C2)c1C (centres undefined),1.3,-23.2,15.6,-19.3,-10.5,55.5*
c1ccc(-c2cc(-c3ccccc3)[n+](-c3ccccc3)c(-c3ccccc3)c2)cc1,10.9,-41.2,48.2*,-31.0,-11.8,73.3*
Cc1nc(SCc2c(Cl)cccc2Cl)nc(OC(=O)N(C)C)c1C,2.6,34.0*,0.0,1.8,-0.3,5.6
CCOC(=O)c1cccc(-[n+]2c(-c3ccccc3)cc(-c3ccccc3)cc2-c2ccccc2)c1,2.7,-10.8,24.2,-32.5,-11.7,26.8*
Fc1ccc(C(OCCN2CCCC2)c2ccc(F)cc2)cc1,7.0,-34.7,53.7*,-18.4,-5.0,30.1*
